High-throughput results deposited in PubChem BioAssay by The Scripps Research Institute Molecular Screening Center.
MC4R antagonist – antagonists of human melanocortin 4 receptor (MC4R). P32245. MC4R-expressing cells, MTII-stimulated cAMP, LANCE TR-FRET. inhibition, % at 6.5 µM. 360,000 tested, 0.48% active;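 active = inhibition above its plate's cutoff, the mean of tested wells on that plate plus 3 SD, cut at about 29% in these data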;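 note: 0% = Melanotan II alone and 100% = Melanotan II plus saturating MCL0020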
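Material: U2OS-MC4R stable cell line | Reagent: Melanotan II challenge after compound preincubation | Doses: One concentration, 6.5 µM nominal | Incubation: 30-min compound preincubation, 1-h Melanotan II challenge, 1-h detection, room temperature | Signal: TR-FRET cAMP assay | Replicates: One well per compound, no replicates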
MOR-DOR inv ag – inverse agonists of human mu-delta opioid receptor heterodimerization. 340,000 tested, 0.21% active. cell-based MOR-DOR heterodimer luminescence, inverse agonism. P35372+P41143. AID 504357. inhibition, % at 9.3 µM; in the data active = inhibition above about 22%, passing the limit was not always enough;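 note: 0% = cells with DMSO and 100% = wells without cells with DMSO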
HTR5A ag – activates human HTR5A in OPRM1-OPRD1 agonist counter-screen. HTR5A agonist assay, luminescence, cell-based. activation, % at 9.3 µM. 340,000 tested, 0.61% active. AID 504692; in the data active = activation mostly above about 9.5%, no sharp cut-off; inactive = mostly below about 7.6%;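 note: 0% = cells with vehicle only and 100% = reference agonist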
Target sequence (P47898 whole entry, looked up): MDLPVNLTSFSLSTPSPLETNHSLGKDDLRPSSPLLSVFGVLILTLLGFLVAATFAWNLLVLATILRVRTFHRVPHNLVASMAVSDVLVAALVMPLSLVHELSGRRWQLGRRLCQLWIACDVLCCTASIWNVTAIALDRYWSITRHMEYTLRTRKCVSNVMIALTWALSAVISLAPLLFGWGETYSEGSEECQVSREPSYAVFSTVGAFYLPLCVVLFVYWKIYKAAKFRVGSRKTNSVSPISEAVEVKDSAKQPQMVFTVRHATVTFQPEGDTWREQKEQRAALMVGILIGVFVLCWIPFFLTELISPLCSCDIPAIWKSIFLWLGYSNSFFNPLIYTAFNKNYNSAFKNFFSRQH
HTR5A inv ctr – inverse agonist of human HTR5A in OPRM1-OPRD1 counter-screen; P47898; HTR5A cell line, luminescence, inverse agonism; inhibition, % at 9.3 µM; 340,000 tested, 0.083% active; AID 504634; in the data active = inhibition mostly above about 23%, no sharp cut-off; inactive = mostly below about 18%;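 note: 0% = cells with DMSO and 100% = no-cell wells with DMSO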
MC4R ag barr – human MC4R agonism via beta-arrestin; P32245; U2OS MC4R beta-arrestin complementation, luminescence; percent of melanotan II response, DMSO zero; activation, % at 8.9 µM; 360,000 tested, 0.98% active; AID 540308;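 active = activation above a per-plate cutoff, the mean activation of sample wells on that plate plus 3 SD, cut at about 8% in these data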
OPRM1-OPRD1 ag – OPRM1-OPRD1 heterodimerization agonism; P35372+P41143; cells, luminescence; activation, % at 9.3 µM; 340,000 tested, 0.3% active; AID 504326;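 note: 0% = vehicle-treated cells and 100% = reference agonist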
OPRM1-D1 ag cf – OPRM1-OPRD1 heterodimer agonism, confirmation | shares compounds with OPRM1-OPRD1 ag | cells, MOR-DOR heterodimerization, luminescence complementation | activation, % at 9.3 µM | 830 tested, 45% active | AID 504904;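 note: 0% = vehicle-treated cells and 100% = reference agonist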
HTR5A ag counter – activates human HTR5A in OPRM1-OPRD1 agonist counter-screen; shares compounds with OPRM1-OPRD1 ag; 830 tested, 8% active; AID 504905; activation, % at 9.3 µM; HTR5A agonist counterscreen, cell luminescence; in the data active = activation above about 17%;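 note: 0% = vehicle-treated cells and 100% = reference agonist response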
* = called active by the depositor; i = inactive; nt = not tested or not shown. Rows were chosen to be rich in hits. Some 2.4% of all compounds tested hit in one or more screens of this group. Cut-off read from the data, not from the text of the source, unless noted: active = activation above about 18%; inactive = the rest.

SMILES	MC4R antagonist	MOR-DOR inv ag	HTR5A ag	HTR5A inv ctr	MC4R ag barr	OPRM1-OPRD1 ag	OPRM1-D1 ag cf	HTR5A ag counter
CCOC(=O)c1ccc(CNC(=O)Cn2nnc(-c3ccccc3)n2)o1	0	-2	4	-11	0	0	nt	nt
CC1(C(=O)Nc2ccc3c(c2)OCO3)CCN1C(=O)Cc1ccc(-c2ccccc2)cc1 (stereo not drawn)	6	nt	nt	nt	0	nt	nt	nt
O=S(=O)(c1c(Cl)cc(Br)cc1Cl)N1CCN(C(=S)NC2CC2)CC1	-1	-413	0	1	-1	85*	122*	4
Cc1ccc(C(=O)N/N=C(\CC(C)C)c2ccccc2)cc1	0	11	6	1	-2	-2	nt	nt
CC(CC(=O)N(CCC1=CCCCC1)c1c(N)n(Cc2ccccc2)c(=O)[nH]c1=O)c1ccccc1 (stereo not drawn)	4	-257	-4	-17	5	39*	33*	10
CN(C)C(CNC(=O)c1cc2ccccc2oc1=O)c1ccccc1 (stereo not drawn)	-2	-255	2	-2	-2	31*	133*	-3
CC(C)c1ccc(CN2CCC(C(=O)NCc3cccnc3)CC2)cc1	0	20	2	-25	-1	-3	nt	nt
CC(=O)C1=C(c2ccc(Br)cc2)C(=O)c2ccccc2C1=O	-3	-178	11	-28	3	33*	26*	11
COc1ccc(C(C(=O)NC2CCCCC2)N(C(=O)Cc2c[nH]c3ccccc23)c2ccc(NC(C)=O)cc2)cc1OC (stereo not drawn)	1	-115	3	-8	1	26*	83*	-2
COc1ccc(F)cc1C1=CC(=O)C[C@H](c2ccc3c(c2)OCO3)C1	-9	5	-3	12	-2	-1	nt	nt
Clc1ccc(C2[C@H]3CN(Cc4cccnc4)[C@H](c4ccccc4)C34CC2(c2cccnc2)C4)cn1 (stereo partly drawn)	14	-311	-5	-13	2	54*	9	8
Cc1ccc(S(=O)(=O)N(C)C)cc1NC(=O)COC(=O)CCC(=O)c1cccs1	1	7	2	-5	0	-1	nt	nt
COc1ccc(-c2ccc(C(=O)Nc3cccc(Oc4ccccc4)c3)c3occc23)c(C)c1	2	nt	nt	nt	-1	nt	nt	nt
CCc1ccc(NC(=O)Nc2ccc3c(c2)N(C)C(=O)CS3)cc1	0	-488	4	-11	4	96*	55*	5
Cc1ccc(C)c(NC(=S)NCC(c2ccccc2)N(C)C)c1 (stereo not drawn)	2	i	2	-6	-1	265*	361*	-2
COC(=O)Cc1ccc(NC(=S)NC2CC2)cc1	4	13	8	13	1	-3	nt	nt
CC(=O)N/C(=C\c1ccccc1)C(=O)OCC(=O)NC1CCS(=O)(=O)C1 (stereo not drawn)	3	8	-4	16	2	-2	nt	nt
Clc1ccc2c(N/N=C/c3ccccc3Br)ccnc2c1	15	-278	8	-13	6	52*	53*	3
CCOc1ccc(-c2nnc(SCC(=O)Nc3ccc4c(c3)c3ccccc3n4CC)n2N)cc1	-6	-177	1	-2	30*	33*	24*	19*
COC(=O)c1c(NC(=O)CSc2n[nH]c(N)n2)sc(C)c1C	5	8	-1	0	-2	-1	nt	nt
CCOc1ccc2[nH]c3c(N4CCN(c5ccccn5)CC4)ncnc3c2c1	7	-200	0	-11	2	35*	19*	8
Cc1ccc(-n2nc3c([n+]2[O-])CCc2c-3no[n+]2[O-])cc1	24	13	-2	15	-2	-3	nt	nt
CCCc1cc(C(=O)Nc2cccc(-c3nn[nH]n3)c2)sc1C	9	nt	nt	nt	-2	nt	nt	nt
COc1ccc(S(=O)(=O)/N=C2\C=C(Nc3ccc(O)cc3)C(=O)c3ccccc32)cc1	-41	-119	0	0	-1	21*	7	1
CN(C)C(CNC(=O)CCOc1ccccc1)c1ccco1 (stereo not drawn)	-2	-141	6	4	-2	26*	24*	3
SMILES	MC4R antagonist	MOR-DOR inv ag	HTR5A ag	HTR5A inv ctr	MC4R ag barr	OPRM1-OPRD1 ag	OPRM1-D1 ag cf	HTR5A ag counter
CNC(=O)/C(C#N)=C/c1ccc(-c2ccc(OC)cc2[N+](=O)[O-])o1	0	-116	0	0	7	19*	1	-6
COc1cccc(CNCc2cccnc2)c1OCc1ccccc1	16	-4	-1	1	-3	1	nt	nt
CCCNC(=O)C1CC(=O)N(c2ccc(OCC)cc2)C1 (stereo not drawn)	-3	5	2	-4	-2	-1	nt	nt
OCCCN=C1CCCc2c1[nH]c1ccc(Cl)cc21	-4	2	5	-11	3	0	nt	nt
COc1cc(/C=N/NC(=O)C2COc3ccccc3O2)ccc1O (stereo not drawn)	2	9	5	11	-2	-2	nt	nt
COCCN(C(=O)CC1C(=O)NCCN1Cc1ccc(-c2ccccc2)cc1)C(C)C (stereo not drawn)	1	12	1	-5	0	-2	nt	nt
Cc1nc2c(O)c3c(c(O)c2nc1C)C1C=CC3CC1	-10	-107	-1	5	0	22*	-4	0
Cc1cc(/C=C2\SC(=S)N(C)C2=O)c(C)n1-c1ccc(O)cc1	23	-271	7	0	4	52*	33*	-2
FC(F)(F)c1cnc(Nc2ccc(N3CCOCC3)cc2)c(Cl)c1	-1	-171	8	-23	8	28*	8	4
CCCn1ncc(CN2CCC(n3nccc3NC(=O)CCc3ccccc3)CC2)c1C	4	i	-1	4	-1	223*	13	5
COc1ccc2cc3cc(C(=O)NCCc4ccc(OC)c(OC)c4)oc3nc2c1	6	-19	4	-29	6	3	nt	nt
